The array DNA melting data of Ke et al. (doi:10.1101/2024.01.08.574731)

Tests used:
[1] = folding enthalpy; higher = less favourable; fluorescence melt of hairpins on a sequencing array, two-state fit; settings: sodium 0.088 M
In short: (§1)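 Cy3 signals were normalised both to pre-quench Cy3 and to control constructs. They came from library hairpins carrying annealed Cy3 and quencher oligos on a sequenced MiSeq flow cell, imaged in 50 mM Na-HEPES pH 8.0, 25 mM NaCl, in 2.5 °C steps up to 60 °C. Bootstrapped two-state fits gave melting temperature and folding enthalpy, and four replicates were combined by inverse variance. Fitted temperatures were then raised by 9.35 °C to match UV melts.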

[2] = melting temperature; fluorescence melt of hairpins on a sequencing array, two-state fit, raised by 9.35 °C to match UV melts; settings: sodium 0.088 M
In short: as §1

| Sequence | folding enthalpy [1] | Tm [2] |
| --- | --- | --- |
| GCGCAAGGAAACTCGCGC ((((.((....)).)))) | -36.1 kcal/mol | 54.6 °C |
| GCGCAAGGAAACTTGCAC (.(((((....))))).) | -13.4 kcal/mol | 46.3 °C |
| GCGCAATCGAAAGATCGC (((..(((....)))))) | -24.1 kcal/mol | 45.5 °C |
| GCGCACCGAAAGGTCGC (((.(((....)))))) | -25.7 kcal/mol | 67 °C |
| GCGCACGAAAGTGATCGC ((((((....)))..))) | -24.8 kcal/mol | 49.6 °C |
| GCGCACGAAAGTGCCCGC ((((((....)))..))) | -12 kcal/mol | 47 °C |
| GCGCACGGAAACGCGCGC ((((.((....)).)))) | -40.6 kcal/mol | 69 °C |
| GCGCAGCGAAAGCACCGC (((..((....))..))) | -8.24 kcal/mol | 45.2 °C |
| GCGCAGCGAAAGCCCCGC (((..((....))..))) | -5.72 kcal/mol | 36.4 °C |
| GCGCAGCGAAAGCCGGGC ((.(.((....)).).)) | -8.2 kcal/mol | 41.2 °C |
| GCGCAGCGAAAGCTCCGC (((.(((....))).))) | -34.1 kcal/mol | 44.7 °C |
| GCGCAGCGAAAGCTTTGC ((..(((....)))..)) | -6.59 kcal/mol | 38.8 °C |
| GCGCATCGAAAGATCGC (((.(((....)))))) | -37 kcal/mol | 55.8 °C |
| GCGCATGGAAACATACGC (((.(((....))).))) | -40.6 kcal/mol | 49.5 °C |
| GCGCATGGAAACATGTGC ((.((((....)))).)) | -36.5 kcal/mol | 57.1 °C |
| GCGCCACGAAAGTGACGC (((.(((....))).))) | -38.4 kcal/mol | 66 °C |
| GCGCCAGGAAACTGACGC (((.(((....))).))) | -43.1 kcal/mol | 56 °C |
| GCGCCAGGAAACTGGCAC (.(((((....))))).) | -12.2 kcal/mol | 47.5 °C |
| GCGCCATCGAAAGATCGC (((..(((....)))))) | -24.3 kcal/mol | 42.5 °C |
| GCGCCCACGAAAGTGCGC (((..(((....)))))) | -35.2 kcal/mol | 56 °C |
| GCGCCCGAAAGGGACCGC ((((((....)))..))) | -22.7 kcal/mol | 50.3 °C |
| GCGCCCGAAAGGGCTCGC ((((((....)))..))) | -13 kcal/mol | 52.4 °C |
| GCGCCCGAAAGGGGTCGC ((((((....)))..))) | -19.5 kcal/mol | 58.3 °C |
| GCGCCCGGAAACGAGCGC ((((.((....)).)))) | -38.9 kcal/mol | 60 °C |

| Sequence | folding enthalpy [1] | Tm [2] |
| --- | --- | --- |
| GCGCCCGGAAACGGGCAC (.(((((....))))).) | -9.09 kcal/mol | 55.4 °C |
| GCGCCGACGAAAGTCCGC (((..(((....)))))) | -19.8 kcal/mol | 50 °C |
| GCGCCGCGAAAGCCTCGC (((..((....))..))) | -19.3 kcal/mol | 44.4 °C |
| GCGCCGCGAAAGCGTTGC ((..(((....)))..)) | -15.3 kcal/mol | 47.6 °C |
| GCGCCGCGAAAGCTGTGC ((.(.((....)).).)) | -20.4 kcal/mol | 53.9 °C |
| GCGCCGGGAAACCGGTGC ((.((((....)))).)) | -31.5 kcal/mol | 69 °C |
| GCGCCTGGAAACAGGCAC (.(((((....))))).) | -11.9 kcal/mol | 47.9 °C |
| GCGCGACGAAAGTCCCGC (((.(((....))).))) | -42.8 kcal/mol | 57.5 °C |
| GCGCGACGAAAGTCCGC (((.(((....)))))) | -29 kcal/mol | 66.8 °C |
| GCGCGAGGAAACCCGCAC (.(((.(....).))).) | -16.8 kcal/mol | 38.1 °C |
| GCGCGATCGAAAGATCGC (((..(((....)))))) | -6.32 kcal/mol | 60.6 °C |
| GCGCGCGAAAGCGATCGC ((((((....)))..))) | -18.5 kcal/mol | 52.8 °C |
| GCGCGCGAAAGCGTCCGC ((((((....)))..))) | -14.9 kcal/mol | 53 °C |
| GCGCGCTCGAAAGAGCGC (((..(((....)))))) | -6.02 kcal/mol | 66.8 °C |
| GCGCGGCGAAAGCCCAGC ((..(((....)))..)) | -16 kcal/mol | 57.5 °C |
| GCGCGGCGAAAGCTGTGC ((.(.((....)).).)) | -32.2 kcal/mol | 65.2 °C |
| GCGCGTCGAAAGACCCGC (((.(((....))).))) | -37.3 kcal/mol | 55.8 °C |
| GCGCGTGGAAACACACGC (((.(((....))).))) | -34.1 kcal/mol | 57.4 °C |
| GCGCGTGGAAACACGTGC ((.((((....)))).)) | -52.1 kcal/mol | 64.1 °C |
| GCGCTAGGAAACTAACGC (((.(((....))).))) | -29.9 kcal/mol | 45.5 °C |
| GCGCTATCGAAAGATCGC (((..(((....)))))) | -25.6 kcal/mol | 44.2 °C |
| GCGCTCGAAAGAGACGC ((((((....))).))) | -28.6 kcal/mol | 58 °C |
| GCGCTCGAAAGAGATCGC ((((((....)))..))) | -24.7 kcal/mol | 45.8 °C |
